In brackets after ≈: the same amount, converted by molar mass.
Tests used:
Type in all cases: functional
Klebsiella pneumoniae [1] = test: Antibacterial activity against Klebsiella pneumoniae 10-2 after 18 to 24 hrs by NCCLS method
How it was run: (§1)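 Standard NCCLS (M100-S11) MIC testing against Gram-positive and Gram-negative strains. Plates were incubated at 35 °C for 18–24 h. The MIC was read as the lowest concentration giving complete inhibition of visible bacterial growth.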

Klebsiella pneumoniae [2] = test: Antibacterial activity against extended spectrum beta-lactamases producing Klebsiella pneumoniae 10-1 after 18 to 24 hrs by NCCLS method; how it was run: as §1
[3] = tested on: Staphylococcus epidermidis; test: Antibacterial activity against methicillin-sensitive Staphylococcus epidermidis 10-15 after 18 to 24 hrs by NCCLS method
How it was run: (§2)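 Incubated at 35 °C for 18–24 h under NCCLS (M100-S11) standards. MIC was read as the lowest concentration giving complete inhibition of visible bacterial growth.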

Staphylococcus aureus [4] = test: Antibacterial activity against methicillin-sensitive Staphylococcus aureus 10-11 after 18 to 24 hrs by NCCLS method; how it was run: as §1
Escherichia coli [5] = test: Antibacterial activity against extended spectrum beta-lactamases producing Escherichia coli 10-4 after 18 to 24 hrs by NCCLS method; how it was run: as §1
Pseudomonas aeruginosa [6] = test: Antibacterial activity against Pseudomonas aeruginosa 10-9 after 18 to 24 hrs by NCCLS method; how it was run: as §1
Staphylococcus aureus [7] = test: Antibacterial activity against methicillin-resistant Staphylococcus aureus 10-15 after 18 to 24 hrs by NCCLS method; how it was run: as §2
Streptococcus pneumoniae [8] = test: Antibacterial activity against Streptococcus pneumoniae 10-6 after 18 to 24 hrs by NCCLS method; how it was run: as §1
Escherichia coli [9] = test: Antibacterial activity against Escherichia coli ATCC 25922 after 18 to 24 hrs by NCCLS method; how it was run: as §1
Escherichia coli [10] = test: Antibacterial activity against Escherichia coli 10-2 after 18 to 24 hrs by NCCLS method; how it was run: as §1
Pseudomonas aeruginosa [11] = test: Antibacterial activity against Pseudomonas aeruginosa 10-12 after 18 to 24 hrs by NCCLS method; how it was run: as §1
[12] = tested on: Mycobacterium tuberculosis; test: Antimycobacterial activity against Mycobacterium tuberculosis H37Rv ATCC 27294 by microplate alamar blue assay
How it was run: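 Microplate Alamar Blue fluorescence assay on strain H37Rv ATCC 27294. MIC was the lowest concentration cutting fluorescence by ≥90% against the mean of replicate bacterium-only controls.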

[13] = tested on: Staphylococcus epidermidis; test: Antibacterial activity against methicillin-resistant Staphylococcus epidermidis 10-13 after 18 to 24 hrs by NCCLS method; how it was run: as §2
Escherichia coli [14] = test: Antibacterial activity against extended spectrum beta-lactamases producing Escherichia coli 10-2 after 18 to 24 hrs by NCCLS method; how it was run: as §1
Klebsiella pneumoniae [15] = test: Antibacterial activity against Klebsiella pneumoniae 10-3 after 18 to 24 hrs by NCCLS method; how it was run: as §1
Klebsiella pneumoniae [16] = test: Antibacterial activity against extended spectrum beta-lactamases producing Klebsiella pneumoniae 10-3 after 18 to 24 hrs by NCCLS method; how it was run: as §1
Escherichia coli [17] = test: Antibacterial activity against Escherichia coli 10-3 after 18 to 24 hrs by NCCLS method; how it was run: as §1
Enterococcus faecium [18] = test: Antibacterial activity against Enterococcus faecium 10-6 after 18 to 24 hrs by NCCLS method; how it was run: as §1
Escherichia coli [19] = test: Antibacterial activity against Escherichia coli 10-1 after 18 to 24 hrs by NCCLS method; how it was run: as §1
Staphylococcus aureus [20] = test: Antibacterial activity against Staphylococcus aureus ATCC 2592 after 18 to 24 hrs by NCCLS method; how it was run: as §1
Pseudomonas aeruginosa [21] = test: Antibacterial activity against Pseudomonas aeruginosa 10-20 after 18 to 24 hrs by NCCLS method; how it was run: as §1
Enterococcus faecalis [22] = test: Antibacterial activity against Enterococcus faecalis 10-7 after 18 to 24 hrs by NCCLS method; how it was run: as §1
Pseudomonas aeruginosa [23] = test: Antibacterial activity against Pseudomonas aeruginosa 10-18 after 18 to 24 hrs by NCCLS method; how it was run: as §1
Staphylococcus aureus [24] = test: Antibacterial activity against methicillin-resistant Staphylococcus aureus 10-11 after 18 to 24 hrs by NCCLS method; how it was run: as §2
Pseudomonas aeruginosa [25] = test: Antibacterial activity against Pseudomonas aeruginosa 10-15 after 18 to 24 hrs by NCCLS method; how it was run: as §1
[26] = tested on: Staphylococcus epidermidis; test: Antibacterial activity against methicillin-resistant Staphylococcus epidermidis 10-10 after 18 to 24 hrs by NCCLS method; how it was run: as §2
Enterococcus faecalis [27] = test: Antibacterial activity against Enterococcus faecalis 10-5 after 18 to 24 hrs by NCCLS method; how it was run: as §1
Staphylococcus aureus [28] = test: Antibacterial activity against methicillin-sensitive Staphylococcus aureus 10-14 after 18 to 24 hrs by NCCLS method; how it was run: as §1
Enterococcus faecium [29] = test: Antibacterial activity against Enterococcus faecium 10-9 after 18 to 24 hrs by NCCLS method; how it was run: as §1
Escherichia coli [30] = test: Antibacterial activity against extended spectrum beta-lactamases producing Escherichia coli 10-3 after 18 to 24 hrs by NCCLS method; how it was run: as §1
Pseudomonas aeruginosa [31] = test: Antibacterial activity against Pseudomonas aeruginosa 10-5 after 18 to 24 hrs by NCCLS method; how it was run: as §1
Klebsiella pneumoniae [32] = test: Antibacterial activity against extended spectrum beta-lactamases producing Klebsiella pneumoniae 10-2 after 18 to 24 hrs by NCCLS method; how it was run: as §1
Staphylococcus aureus [33] = test: Antibacterial activity against methicillin-resistant Staphylococcus aureus 10-13 after 18 to 24 hrs by NCCLS method; how it was run: as §2
Staphylococcus aureus [34] = test: Antibacterial activity against methicillin-sensitive Staphylococcus aureus 10-13 after 18 to 24 hrs by NCCLS method; how it was run: as §1
Streptococcus pneumoniae [35] = test: Antibacterial activity against Streptococcus pneumoniae 10-1 after 18 to 24 hrs by NCCLS method; how it was run: as §1
[36] = tested on: Staphylococcus epidermidis; test: Antibacterial activity against methicillin-sensitive Staphylococcus epidermidis 10-11 after 18 to 24 hrs by NCCLS method; how it was run: as §1
Klebsiella pneumoniae [37] = test: Antibacterial activity against Klebsiella pneumoniae 10-4 after 18 to 24 hrs by NCCLS method; how it was run: as §1
Enterococcus faecalis [38] = test: Antibacterial activity against Enterococcus faecalis 10-6 after 18 to 24 hrs by NCCLS method; how it was run: as §1

Row | Compound | MIC (Klebsiella pneumoniae [1]) [µg/mL] | MIC (Klebsiella pneumoniae [2]) [µg/mL] | MIC [3] [µg/mL] | MIC (Staphylococcus aureus [4]) [µg/mL] | MIC (Escherichia coli [5]) [µg/mL] | MIC (Pseudomonas aeruginosa [6]) [µg/mL] | MIC (Staphylococcus aureus [7]) [µg/mL] | MIC (Streptococcus pneumoniae [8]) [µg/mL] | MIC (Escherichia coli [9]) [µg/mL] | MIC (Escherichia coli [10]) [µg/mL] | MIC (Pseudomonas aeruginosa [11]) [µg/mL] | MIC [12] [µg/mL] | MIC [13] [µg/mL] | MIC (Escherichia coli [14]) [µg/mL] | MIC (Klebsiella pneumoniae [15]) [µg/mL] | MIC (Klebsiella pneumoniae [16]) [µg/mL] | MIC (Escherichia coli [17]) [µg/mL] | MIC (Enterococcus faecium [18]) [µg/mL] | MIC (Escherichia coli [19]) [µg/mL] | MIC (Staphylococcus aureus [20]) [µg/mL] | further results
1 | O=C(O)c1cn(C2CC2)c2cc(N3CCN(Cc4ccc5c(c4)OCO5)CC3)c(F)cc2c1=O | 64 (≈ 137 µM) | > 128 | 16 (≈ 34.4 µM) | 0.5 (≈ 1.07 µM) | 16 (≈ 34.4 µM) | 16 (≈ 34.4 µM) | 16 (≈ 34.4 µM) | 16 (≈ 34.4 µM) | 0.25 (≈ 0.537 µM) | 16 (≈ 34.4 µM) | 32 (≈ 68.7 µM) | 2 (≈ 4.3 µM) | 16 (≈ 34.4 µM) | > 128 | 8 (≈ 17.2 µM) | > 128 | 16 (≈ 34.4 µM) | 8 (≈ 17.2 µM) | > 128 | 0.25 (≈ 0.537 µM) | MIC (Pseudomonas aeruginosa [21]): 16 µg/mL (≈ 34.4 µM); MIC (Enterococcus faecalis [22]): 16 µg/mL (≈ 34.4 µM); MIC (Pseudomonas aeruginosa [23]): 8 µg/mL (≈ 17.2 µM); MIC (Staphylococcus aureus [24]): 32 µg/mL (≈ 68.7 µM); MIC (Pseudomonas aeruginosa [25]): 16 µg/mL (≈ 34.4 µM); MIC [26]: 16 µg/mL (≈ 34.4 µM); MIC (Enterococcus faecalis [27]): 16 µg/mL (≈ 34.4 µM); MIC (Staphylococcus aureus [28]): 1 µg/mL (≈ 2.15 µM); MIC (Enterococcus faecium [29]): 8 µg/mL (≈ 17.2 µM); MIC (Escherichia coli [30]): > 128 µg/mL; MIC (Pseudomonas aeruginosa [31]): 16 µg/mL (≈ 34.4 µM); MIC (Klebsiella pneumoniae [32]): > 128 µg/mL; MIC (Staphylococcus aureus [33]): 64 µg/mL (≈ 137 µM); MIC (Staphylococcus aureus [34]): 1 µg/mL (≈ 2.15 µM); MIC (Streptococcus pneumoniae [35]): 8 µg/mL (≈ 17.2 µM); MIC [36]: 2 µg/mL (≈ 4.3 µM); MIC (Klebsiella pneumoniae [37]): > 128 µg/mL; MIC (Enterococcus faecalis [38]): 32 µg/mL (≈ 68.7 µM)
2 | COc1ccc(CN2CCN(c3cc4c(cc3F)c(=O)c(C(=O)O)cn4C3CC3)CC2)c(OC)c1OC | > 128 | > 128 | 16 (≈ 31.3 µM) | 0.125 (≈ 0.244 µM) | 64 (≈ 125 µM) | 32 (≈ 62.6 µM) | 16 (≈ 31.3 µM) | 64 (≈ 125 µM) | 0.5 (≈ 0.977 µM) | 16 (≈ 31.3 µM) | 64 (≈ 125 µM) | 16 (≈ 31.3 µM) | 64 (≈ 125 µM) | > 128 | 16 (≈ 31.3 µM) | > 128 | 64 (≈ 125 µM) | 8 (≈ 15.6 µM) | > 128 | 0.5 (≈ 0.977 µM) | MIC (Pseudomonas aeruginosa [21]): 32 µg/mL (≈ 62.6 µM); MIC (Enterococcus faecalis [22]): 64 µg/mL (≈ 125 µM); MIC (Pseudomonas aeruginosa [23]): 64 µg/mL (≈ 125 µM); MIC (Staphylococcus aureus [24]): 16 µg/mL (≈ 31.3 µM); MIC (Pseudomonas aeruginosa [25]): 32 µg/mL (≈ 62.6 µM); MIC [26]: 64 µg/mL (≈ 125 µM); MIC (Enterococcus faecalis [27]): 16 µg/mL (≈ 31.3 µM); MIC (Staphylococcus aureus [28]): 0.125 µg/mL (≈ 0.244 µM); MIC (Enterococcus faecium [29]): 32 µg/mL (≈ 62.6 µM); MIC (Escherichia coli [30]): > 128 µg/mL; MIC (Pseudomonas aeruginosa [31]): 32 µg/mL (≈ 62.6 µM); MIC (Klebsiella pneumoniae [32]): > 128 µg/mL; MIC (Staphylococcus aureus [33]): 64 µg/mL (≈ 125 µM); MIC (Staphylococcus aureus [34]): 0.25 µg/mL (≈ 0.489 µM); MIC (Streptococcus pneumoniae [35]): 8 µg/mL (≈ 15.6 µM); MIC [36]: 0.25 µg/mL (≈ 0.489 µM); MIC (Klebsiella pneumoniae [37]): > 128 µg/mL; MIC (Enterococcus faecalis [38]): > 128 µg/mL

Source: ChEMBL document CHEMBL2157880, “Synthesis, antimycobacterial and antibacterial activity of ciprofloxacin derivatives containing a N-substituted benzyl moiety” (2012)
